Experimental data taken from ChEMBL document CHEMBL4673384, “Studying Histone Deacetylase Inhibition and Apoptosis Induction of Psammaplin A Monomers with Modified Thiol Group” (ACS Med Chem Lett, 2021).
Active and inactive are the calls of the source. The calls are words filed in the database; no cut-off is given here.

Tests used:
HL-60 [1] = assay: Induction of apoptosis in human HL-60 cells assessed as necrotic cells at 2 uM incubated for 24 hrs by propidium iodide and annexin-V FITC staining based FACS analysis (reference value: 0.5 %); format: functional
HL-60 [2] = assay: Induction of apoptosis in human HL60 cells assessed as necrotic cells at 4 uM incubated for 24 hrs by propidium iodide and annexin-V FITC staining based FACS analysis (reference value: 0.5 %); format: functional
HL-60 [3] = assay: Induction of apoptosis in human HL-60 cells assessed as late apoptotic cells at 8 uM incubated for 24 hrs by propidium iodide and annexin-V FITC staining based FACS analysis (reference value: 4.2 %); format: functional
Histone deacetylase 2 = Histone deacetylase 2 (Homo sapiens, UniProt Q92769); assay: Inhibition of HDAC2 in human HL-60 cells assessed as increase in Ac-H3 level at 0.5 to 8 uM incubated for 24 hrs by Western blot analysis; format: cell-based; details: dose 0.5-8 µM
Chain of Histone deacetylase 2 (Q92769 whole entry): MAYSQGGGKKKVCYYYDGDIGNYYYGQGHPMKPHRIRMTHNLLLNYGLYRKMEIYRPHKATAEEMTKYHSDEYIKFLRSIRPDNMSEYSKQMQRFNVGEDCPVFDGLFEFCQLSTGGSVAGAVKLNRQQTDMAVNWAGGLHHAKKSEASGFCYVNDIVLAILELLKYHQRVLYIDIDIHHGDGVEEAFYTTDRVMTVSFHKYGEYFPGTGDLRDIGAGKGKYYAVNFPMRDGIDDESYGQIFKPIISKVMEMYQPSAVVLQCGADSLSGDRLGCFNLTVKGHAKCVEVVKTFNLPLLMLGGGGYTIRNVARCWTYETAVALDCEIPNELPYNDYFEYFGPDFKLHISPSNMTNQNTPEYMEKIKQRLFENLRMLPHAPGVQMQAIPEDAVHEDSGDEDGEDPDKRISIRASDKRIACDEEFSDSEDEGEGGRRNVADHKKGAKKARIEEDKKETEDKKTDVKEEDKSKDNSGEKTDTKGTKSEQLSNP
In short: (§1)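 Compound given to HL-60 cells for 24 h at the stated concentrations, then lysed. Acetyl-histone H3 and acetyl-α-tubulin levels were read by Western blot, with total H3, α-tubulin or β-actin as references.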

HL-60 [4] = assay: Induction of apoptosis in human HL-60 cells assessed as late apoptotic cells at 2 uM incubated for 24 hrs by propidium iodide and annexin-V FITC staining based FACS analysis (reference value: 4.2 %); format: functional
HL-60 [5] = assay: Induction of apoptosis in human HL-60 cells assessed as viable cells at 4 uM incubated for 24 hrs by propidium iodide and annexin-V FITC staining based FACS analysis (reference value: 92.05 %); format: functional; details: read-out: Activity
[6] = Toxicity in mouse LL/2 cells inoculated C57BL/6J mouse assessed as effect on body weight by measuring initial body weight at 100 mg/kg, ip administered for 12 days and measured for every 2 days (reference value: 18.6 +/- 0.8 g); format: organism-based; details: in vivo, 288 h, time 12 day
Histone deacetylase 1 = Histone deacetylase 1 (Homo sapiens, UniProt Q13547); assay: Inhibition of HDAC1 in human HL-60 cells assessed as increase in Ac-H3 level at 0.5 to 8 uM incubated for 24 hrs by Western blot analysis; format: cell-based; details: dose 0.5-8 µM; in short: as §1
Chain of Histone deacetylase 1 (Q13547 whole entry): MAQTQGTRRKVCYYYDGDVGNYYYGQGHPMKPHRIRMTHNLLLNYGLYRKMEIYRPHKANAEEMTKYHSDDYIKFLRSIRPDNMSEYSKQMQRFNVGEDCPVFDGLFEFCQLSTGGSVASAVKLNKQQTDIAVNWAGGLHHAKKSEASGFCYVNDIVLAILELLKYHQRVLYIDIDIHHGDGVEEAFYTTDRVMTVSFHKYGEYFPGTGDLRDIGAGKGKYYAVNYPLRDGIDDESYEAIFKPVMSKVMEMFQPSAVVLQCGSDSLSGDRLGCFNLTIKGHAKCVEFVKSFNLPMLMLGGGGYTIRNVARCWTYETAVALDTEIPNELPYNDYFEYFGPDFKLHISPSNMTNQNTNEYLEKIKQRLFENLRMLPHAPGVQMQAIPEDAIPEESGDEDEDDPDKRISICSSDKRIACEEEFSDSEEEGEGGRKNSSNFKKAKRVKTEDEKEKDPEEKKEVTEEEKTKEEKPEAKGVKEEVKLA

HL-60 [7] = assay: Induction of apoptosis in human HL-60 cells assessed as cleavage of caspase-8 at 0.5 to 8 uM after 24 hrs Western blot analysis; format: functional, cell-based; details: dose 0.5-8 µM
In short: (§2)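 HL-60 cells were treated for 24 h at the indicated concentrations, then analysed by Western blot. Blots were probed for cleavage of PARP and caspase-3, -8 and -9. Ac-H3, Ac-α-tubulin and β-actin were also detected, with β-actin as the loading reference.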

HL-60 [8] = assay: Induction of apoptosis in human HL-60 cells assessed as early apoptotic cells at 2 uM incubated for 24 hrs by propidium iodide and annexin-V FITC staining based FACS analysis (reference value: 2.9 %); format: functional
[9] = biological target: T1, Protein deacetylase HDAC6 (Homo sapiens) (UniProt Q9UBN7); assay: Inhibition of HDAC6 in human HL-60 cells assessed as increase in acetylated alpha tubulin level at 0.5 to 8 uM after 24 hrs by Western blot analysis; format: cell-based; details: dose 0.5-8 µM; in short: as §1
T1 sequence (whole entry): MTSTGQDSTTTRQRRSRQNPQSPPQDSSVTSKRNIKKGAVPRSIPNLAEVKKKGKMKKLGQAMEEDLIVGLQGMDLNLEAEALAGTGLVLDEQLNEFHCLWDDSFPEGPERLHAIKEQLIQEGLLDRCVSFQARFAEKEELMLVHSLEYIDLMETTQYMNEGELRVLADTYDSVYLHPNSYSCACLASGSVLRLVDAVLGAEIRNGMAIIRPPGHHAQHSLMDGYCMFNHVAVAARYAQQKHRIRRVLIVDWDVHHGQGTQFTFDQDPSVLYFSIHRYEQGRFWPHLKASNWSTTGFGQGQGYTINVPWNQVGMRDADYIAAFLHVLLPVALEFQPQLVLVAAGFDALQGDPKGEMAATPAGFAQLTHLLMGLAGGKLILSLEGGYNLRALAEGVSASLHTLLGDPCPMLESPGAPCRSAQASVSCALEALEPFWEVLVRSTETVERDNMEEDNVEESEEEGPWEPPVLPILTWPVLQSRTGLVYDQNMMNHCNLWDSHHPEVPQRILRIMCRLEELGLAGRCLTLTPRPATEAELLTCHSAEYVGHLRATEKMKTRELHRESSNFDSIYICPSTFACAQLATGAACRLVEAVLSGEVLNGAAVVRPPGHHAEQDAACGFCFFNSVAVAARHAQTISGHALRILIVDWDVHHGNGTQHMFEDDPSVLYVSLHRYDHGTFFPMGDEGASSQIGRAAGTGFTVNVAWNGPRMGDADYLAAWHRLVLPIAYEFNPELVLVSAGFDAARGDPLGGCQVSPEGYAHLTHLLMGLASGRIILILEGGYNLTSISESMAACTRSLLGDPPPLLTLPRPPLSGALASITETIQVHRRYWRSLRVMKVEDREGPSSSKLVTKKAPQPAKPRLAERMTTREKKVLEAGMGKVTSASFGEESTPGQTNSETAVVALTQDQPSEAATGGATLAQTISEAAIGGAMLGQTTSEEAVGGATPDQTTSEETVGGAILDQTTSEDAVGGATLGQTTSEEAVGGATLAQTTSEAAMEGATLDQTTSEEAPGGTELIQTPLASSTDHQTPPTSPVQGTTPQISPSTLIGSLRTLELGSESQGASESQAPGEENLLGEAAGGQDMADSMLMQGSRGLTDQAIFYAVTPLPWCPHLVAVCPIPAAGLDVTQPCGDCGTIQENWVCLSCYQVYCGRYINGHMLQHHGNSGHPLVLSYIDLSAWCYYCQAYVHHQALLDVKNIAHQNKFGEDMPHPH

[10] = Antitumor activity against mouse LL/2 cells inoculated in C57BL/6J mouse assessed as reduction of tumor weight at 100 mg/kg, ip administered for 12 days and measured at day 14 (reference value: 1.2 +/- 0.3 g); format: functional, Lewis lung carcinoma; details: time 12 day
[11] = biological target: Histone deacetylase 3 (Homo sapiens) (UniProt O15379); assay: Inhibition of HDAC3 in human HL-60 cells assessed as increase in Ac-H3 level at 0.5 to 8 uM incubated for 24 hrs by Western blot analysis; format: cell-based; details: dose 0.5-8 µM; in short: as §1
Chain of Histone deacetylase 3 (Homo sapiens) (O15379 whole entry): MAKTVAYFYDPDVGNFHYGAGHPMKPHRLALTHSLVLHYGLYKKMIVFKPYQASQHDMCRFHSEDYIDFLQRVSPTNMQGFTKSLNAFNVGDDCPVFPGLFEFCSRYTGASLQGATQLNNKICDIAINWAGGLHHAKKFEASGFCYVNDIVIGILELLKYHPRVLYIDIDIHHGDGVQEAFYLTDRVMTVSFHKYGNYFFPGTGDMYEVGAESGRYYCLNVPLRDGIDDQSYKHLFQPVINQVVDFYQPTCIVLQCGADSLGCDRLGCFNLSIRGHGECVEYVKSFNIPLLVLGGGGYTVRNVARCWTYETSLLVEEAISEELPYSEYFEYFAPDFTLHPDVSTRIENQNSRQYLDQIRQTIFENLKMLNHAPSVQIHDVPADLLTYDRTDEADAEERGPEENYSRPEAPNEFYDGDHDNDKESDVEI

HL-60 [12] = assay: Induction of apoptosis in human HL-60 cells assessed as late apoptotic cells at 4 uM incubated for 24 hrs by propidium iodide and annexin-V FITC staining based FACS analysis (reference value: 4.2 %); format: functional
HL-60 [13] = assay: Induction of apoptosis in human HL-60 cells assessed as necrotic cells at 1 uM incubated for 24 hrs by propidium iodide and annexin-V FITC staining based FACS analysis (reference value: 0.5 %); format: functional
HL-60 [14] = assay: Induction of apoptosis in human HL-60 cells assessed as cleavage of PARP at 0.5 to 2 uM after 24 hrs Western blot analysis; format: functional, cell-based; details: dose 0.5-2 µM; in short: as §2
HL-60 [15] = assay: Induction of apoptosis in human HL-60 cells assessed as early apoptotic cells at 1 uM incubated for 24 hrs by propidium iodide and annexin-V FITC staining based FACS analysis (reference value: 2.8 %); format: functional
HL-60 [16] = assay: Induction of apoptosis in human HL-60 cells assessed as necrotic cells at 0.5 uM incubated for 24 hrs by propidium iodide and annexin-V FITC staining based FACS analysis (reference value: 0.3 %); format: functional

| Structure (SMILES) | Activity (HL-60 [1]) [%] | Activity (HL-60 [2]) [%] | Activity (HL-60 [3]) [%] | inhibition (Histone deacetylase 2) | Activity (HL-60 [4]) [%] | viability at 4 µM (HL-60 [5]) [%] | Activity [6] [g] | inhibition (Histone deacetylase 1) | Activity (HL-60 [7]) | Activity (HL-60 [8]) [%] | inhibition [9] | Activity [10] [g] | inhibition [11] | Activity (HL-60 [12]) [%] | Activity (HL-60 [13]) [%] | Activity (HL-60 [14]) | Activity (HL-60 [15]) [%] | Activity (HL-60 [16]) [%] |
| --- | --- | --- | --- | --- | --- | --- | --- | --- | --- | --- | --- | --- | --- | --- | --- | --- | --- | --- |
| O=C(NCCS)/C(Cc1ccc(O)c(Br)c1)=N/O | 0.3 | 0.3 | 25.1 | Active | 3.7 | 93.3 | 18.6 | Active | Active | 2.4 | inactive | 0.5 | Active | 4.7 | – | – | – | – |
| O=C(NCCSSCCNC(=O)/C(Cc1ccc(O)c(Br)c1)=N/O)/C(Cc1ccc(O)c(Br)c1)=N/O [PSAMMAPLIN A] | 3.9 | 3.7 | – | Active | 24.9 | 66.2 | – | Active | Active | 4.1 | inactive | – | Active | 26.7 | 0.8 | – | – | – |
| O=C(CCNC(=O)/C(Cc1ccc(O)c(Br)c1)=N/O)NO | – | – | – | – | – | – | – | – | – | – | – | – | – | – | – | Active | 7.1 | 0.2 |
